According to PubChem BioAssay AID652011 (Sanford-Burnham Center for Chemical Genomics, 2013):
Where “and” joins values, the source holds several entries; their conditions need not be identical. Equal values may be shown once.

Molecular target: Endothelial PAS domain-containing protein 1 (Homo sapiens) (UniProt Q99814)
Experiment: HIF reporter inhibition across pancreatic and renal lines – cell-based, luminescence, MIAPaCa-2, 786-0, panel, SAR follow-up (AID 652011)
Details: MIAPaCa-2/PANC HIF reporter, luciferase luminescence, desferoxamine, overnight, HIF2a PANC, run 2; at 99 µM (top of the series)
Outline: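 Probe or stimulus: desferoxamine stimulus; times: overnight seeding and compound exposure, 37 °C, 5% CO2, 10-min detection; signal: One-Glo luciferase luminescence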

Sequence of Endothelial PAS domain-containing protein 1 (Homo sapiens) (Q99814 whole entry, looked up, the tested form may be a part): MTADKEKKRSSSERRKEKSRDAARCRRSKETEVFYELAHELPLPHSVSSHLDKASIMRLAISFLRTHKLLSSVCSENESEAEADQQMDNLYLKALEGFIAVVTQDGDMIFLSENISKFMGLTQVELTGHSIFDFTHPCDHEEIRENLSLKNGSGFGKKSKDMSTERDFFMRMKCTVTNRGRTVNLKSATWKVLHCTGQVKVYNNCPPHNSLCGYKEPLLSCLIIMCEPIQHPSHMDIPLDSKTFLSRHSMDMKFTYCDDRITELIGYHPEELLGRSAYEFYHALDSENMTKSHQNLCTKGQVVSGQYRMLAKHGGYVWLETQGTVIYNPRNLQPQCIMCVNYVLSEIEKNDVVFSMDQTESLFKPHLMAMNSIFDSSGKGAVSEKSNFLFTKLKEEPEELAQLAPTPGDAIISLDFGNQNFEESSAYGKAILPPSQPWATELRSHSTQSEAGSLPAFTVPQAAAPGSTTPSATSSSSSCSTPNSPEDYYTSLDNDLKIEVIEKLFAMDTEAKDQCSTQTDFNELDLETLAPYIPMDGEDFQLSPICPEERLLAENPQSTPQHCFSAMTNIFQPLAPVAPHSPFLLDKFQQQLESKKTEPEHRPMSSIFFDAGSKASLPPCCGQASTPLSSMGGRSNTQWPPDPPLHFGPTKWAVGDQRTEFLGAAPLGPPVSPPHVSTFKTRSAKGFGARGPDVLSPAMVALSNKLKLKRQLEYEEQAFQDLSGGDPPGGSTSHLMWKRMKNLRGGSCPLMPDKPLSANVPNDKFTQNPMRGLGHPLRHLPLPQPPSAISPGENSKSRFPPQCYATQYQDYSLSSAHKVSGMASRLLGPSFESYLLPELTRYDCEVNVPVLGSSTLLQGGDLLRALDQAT

First: CNC(=O)CCc1nc(-c2ccc(C(C)(C)C)cc2)no1
Second: CC(C)NC(=O)CCc1nc(-c2ccc(C(C)(C)C)cc2)no1
The inhibition of the first is lower: 47.3% for the first, 64.9% for the second.

Going from CC(C)(C)c1ccc(-c2noc(CCC(=O)NC3CCCC3)n2)cc1 to CC(C)(C)c1ccc(-c2noc(CCC(=O)NC3CCCCC3)n2)cc1, the inhibition falls from 121% to 104%.

First: CC(C)(C)c1ccc(-c2noc(CCC(=O)N3CCOCC3)n2)cc1
Second: CC(C)(C)c1ccc(-c2noc(CCC(=O)NC3CCC3)n2)cc1
The inhibition of the first is lower: 32.4% for the first, 90.3% for the second.

Going from CCOc1ccccc1NC(=O)CCc1nc(-c2ccc(C(C)(C)C)cc2)no1 to COc1ccccc1NC(=O)CCc1nc(-c2ccc(C(C)(C)C)cc2)no1, the inhibition rises from 112% to 123%.

Going from CNC(=O)CCc1nc(-c2ccc(C)cc2)no1 to CNC(=O)CCc1nc(-c2ccc(F)cc2)no1, the inhibition falls from 76.6% to 8.8%.

Going from CNC(=O)CCc1nc(-c2ccc(C(C)C)cc2)no1 to CCNC(=O)CCc1nc(-c2ccc(C(C)C)cc2)no1, the inhibition falls from 8.04% to -41.3%.

Going from CCNC(=O)CCc1nc(-c2ccccc2Cl)no1 to CCNC(=O)CCc1nc(-c2ccccc2)no1, the inhibition falls from 13.5% to 13%.

Going from CCC(C)NC(=O)CCc1nc(-c2ccc(C(C)C)cc2)no1 (stereo not given) to CCC(C)NC(=O)CCc1nc(-c2ccc(C(C)(C)C)cc2)no1 (stereo not given), the inhibition rises from 38.4% to 52.2%.

Going from CC(C)(C)c1ccc(-c2noc(CCC(=O)Nc3ccccc3)n2)cc1 to CC(C)(C)c1ccc(-c2noc(CCC(=O)Nc3cccc([N+](=O)[O-])c3)n2)cc1, the inhibition falls from 128% to 86.3%.

Compared with CC(C)(C)NC(=O)CCc1nc(-c2ccccc2)no1, CCC(C)NC(=O)CCc1nc(-c2ccccc2)no1 (stereo not given) is higher in inhibition: -18.9% for the first, -3.82% for the second.

First: CCc1ccc(-c2noc(CCC(=O)NC3CC3)n2)cc1
Second: CCCCc1ccc(-c2noc(CCC(=O)NC3CC3)n2)cc1
The inhibition of the first is lower: -46.2% for the first, 16% for the second.

Going from O=C(O)CCc1nc(-c2ccccc2)no1 to CCCCc1ccc(-c2noc(CCC(=O)NC)n2)cc1, the inhibition falls from 45.4% to -4.31%.

Compared with CC(C)(C)NC(=O)CCc1nc(-c2ccc(C(C)(C)C)cc2)no1, CC(C)c1ccc(-c2noc(CCC(=O)NC(C)(C)C)n2)cc1 is lower in inhibition: 102% for the first, 90% for the second.

First: CCCCc1ccc(-c2noc(CCC(=O)NCC)n2)cc1
Second: CC(C)CNC(=O)CCc1nc(-c2ccc(C(C)(C)C)cc2)no1
The inhibition of the first is lower: 9.61% for the first, 65.5% for the second.

For CNC(=O)CCc1nc(-c2ccccc2)no1, the inhibition was -73.5% and 30.8%.
For CC(C)(C)c1ccc(-c2noc(CCC(N)=O)n2)cc1, the inhibition was 124% and 92.8%.
